Reference: ChEMBL document CHEMBL4402584, “Lead Optimization of Phthalazinone Phosphodiesterase Inhibitors as Novel Antitrypanosomal Compounds” (J Med Chem, 2020)

Key:
[1] = Cytotoxicity against human MRC5 SV2 cells assessed as reduction in cell viability incubated for 72 hrs by resazurin dye based fluorimetric assay; conditions: MRC-5 SV2, 72 h
Summary of the method: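 MRC-5 SV2 fibroblasts grown in Earl's MEM with 5% FBSi, L-glutamine and bicarbonate; 1×10^4 cells/well treated 72 h at 37 °C, 5% CO2; resazurin viability read fluorimetrically (ex 550, em 590 nm). Five 4-fold dilutions from a 64 µM top concentration; IC50 derived from % viability reduction vs untreated wells; tamoxifen as reference.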

Trypanosoma brucei = assay: Antitrypanosomal activity against Trypanosoma brucei Squib 427 assessed as reduction in parasite growth incubated for 72 hrs by resazurin dye based fluorimetric analysis; type: functional, organism-based; conditions: Squib 427, 72 h
[2] = target: T1, Class 1 phosphodiesterase PDEB1 (Trypanosoma brucei, UniProt Q8WQX9); assay: Inhibition of Trypanosoma brucei PDEB1 (565 to 918 residues) expressed in Escherichia coli BL21 (DE3) using cAMP as substrate by PDELight HTS cAMP phosphodiesterase Kit based
T1 sequence (Q8WQX9 whole entry): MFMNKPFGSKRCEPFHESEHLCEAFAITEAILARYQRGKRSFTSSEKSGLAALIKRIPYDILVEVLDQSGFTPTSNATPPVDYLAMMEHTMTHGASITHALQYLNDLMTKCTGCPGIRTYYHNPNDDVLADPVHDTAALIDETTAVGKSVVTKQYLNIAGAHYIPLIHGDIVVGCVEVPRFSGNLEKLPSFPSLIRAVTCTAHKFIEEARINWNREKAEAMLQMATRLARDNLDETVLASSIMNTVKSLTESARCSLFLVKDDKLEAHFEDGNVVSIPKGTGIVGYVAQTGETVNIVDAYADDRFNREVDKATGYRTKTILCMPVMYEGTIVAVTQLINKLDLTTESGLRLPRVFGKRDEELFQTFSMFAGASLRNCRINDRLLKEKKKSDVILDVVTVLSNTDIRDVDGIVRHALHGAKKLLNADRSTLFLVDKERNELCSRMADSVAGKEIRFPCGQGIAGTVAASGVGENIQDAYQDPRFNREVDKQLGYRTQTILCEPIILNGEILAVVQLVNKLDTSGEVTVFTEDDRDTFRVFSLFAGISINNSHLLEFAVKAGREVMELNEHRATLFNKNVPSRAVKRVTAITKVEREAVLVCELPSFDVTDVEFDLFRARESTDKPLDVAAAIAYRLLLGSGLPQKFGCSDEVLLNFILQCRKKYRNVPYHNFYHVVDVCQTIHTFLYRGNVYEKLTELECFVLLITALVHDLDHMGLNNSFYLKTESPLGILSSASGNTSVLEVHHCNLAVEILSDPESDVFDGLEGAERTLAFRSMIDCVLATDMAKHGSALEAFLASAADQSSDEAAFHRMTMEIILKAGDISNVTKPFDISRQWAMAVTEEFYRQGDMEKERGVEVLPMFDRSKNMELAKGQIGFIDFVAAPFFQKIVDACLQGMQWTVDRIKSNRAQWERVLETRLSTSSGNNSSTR
Summary of the method: (§1)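 Recombinant catalytic domains, His-tag purified, then ion exchange and size exclusion, were tested with the PDELight HTS cAMP kit in stimulation buffer (50 mM Hepes, 100 mM NaCl, 10 mM MgCl2, 0.5 mM EDTA, 0.05 mg/ml BSA, pH 7.5). Dose-response curves gave Ki, expressed as pKi = −log10(Ki ÷ 1000000).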

[3] = target: 3',5'-cyclic-AMP phosphodiesterase 4D (Homo sapiens, UniProt Q08499); assay: Inhibition of human PDE4D2 expressed in Escherichia coli BL21 (DE3) using cAMP as substrate by PDELight HTS cAMP phosphodiesterase Kit based; summary of the method: as §1
3',5'-cyclic-AMP phosphodiesterase 4D, sequence (Q08499 whole entry): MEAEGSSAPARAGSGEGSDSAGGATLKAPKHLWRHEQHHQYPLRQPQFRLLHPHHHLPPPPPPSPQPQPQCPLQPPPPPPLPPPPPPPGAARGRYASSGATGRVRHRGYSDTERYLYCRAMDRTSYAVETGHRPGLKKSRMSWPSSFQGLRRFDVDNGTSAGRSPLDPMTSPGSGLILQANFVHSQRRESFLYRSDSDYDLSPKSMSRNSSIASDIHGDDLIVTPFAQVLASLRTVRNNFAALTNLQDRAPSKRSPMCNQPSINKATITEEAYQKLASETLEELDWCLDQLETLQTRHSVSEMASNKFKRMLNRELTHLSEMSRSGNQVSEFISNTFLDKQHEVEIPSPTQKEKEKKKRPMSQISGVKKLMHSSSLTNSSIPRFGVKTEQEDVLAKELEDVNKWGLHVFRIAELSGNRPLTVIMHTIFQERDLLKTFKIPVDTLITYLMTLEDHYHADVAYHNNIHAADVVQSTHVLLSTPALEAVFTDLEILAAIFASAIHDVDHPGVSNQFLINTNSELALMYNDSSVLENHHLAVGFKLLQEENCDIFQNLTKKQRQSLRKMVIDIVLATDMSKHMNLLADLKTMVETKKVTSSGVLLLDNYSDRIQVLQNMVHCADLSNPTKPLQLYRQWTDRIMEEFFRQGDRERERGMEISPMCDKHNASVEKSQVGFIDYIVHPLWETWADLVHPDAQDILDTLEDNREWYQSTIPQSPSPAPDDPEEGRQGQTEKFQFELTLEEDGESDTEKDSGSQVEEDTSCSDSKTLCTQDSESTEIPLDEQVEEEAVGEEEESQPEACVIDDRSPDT

IC50 (Trypanosoma brucei) [µM] | Ki [2] [µM] | Ki [3] [µM] | SMILES | IC50 [1] [µM]
1.7 | 0.646 | 0.000589 | COc1ccc(C2=NN(C3CCN(c4ncc5ccccc5n4)CC3)C(=O)[C@@H]3CC=CC[C@H]23)cc1OC | 64.6
7.59 | 0.776 | 0.00162 | O=C(CN1C(=O)CC2(CCCCC2)CC1=O)N1CCC(N2N=C(c3ccc(OC(F)F)c(OC(F)F)c3)[C@H]3CC=CC[C@H]3C2=O)CC1 | 64.6
64.6 | 0.0977 | 0.000316 | COc1ccc(C2=NN(C3CCN(C(=O)CN4C(=O)CC(Cc5ccccc5)C4=O)CC3)C(=O)[C@@H]3CC=CC[C@H]23)cc1OC (stereo partly drawn) | 64.6
2 | 0.832 | 0.0302 | COc1ccc(C2=NN(C3CCN(c4nc(N)nc5sccc45)CC3)C(=O)[C@@H]3CC=CC[C@H]23)cc1Cl | 64.6
47.9 | > 9.77 |  | CC1(C)CC(=O)N(CC(=O)N2CCC(N3N=C(c4ccc(F)c(F)c4)[C@H]4CC=CC[C@H]4C3=O)CC2)C(=O)C1 (relative stereo) | 30.9
64.6 | 0.0776 | 0.00012 | CC1(C)CC(=O)N(CC(=O)N2CCC(N3N=C(c4ccc(F)cc4)[C@H]4CC=CC[C@H]4C3=O)CC2)C(=O)C1 (relative stereo) | 29.5
0.263 | 0.646 | 0.000224 | COc1ccc(C2=NN(C3CCN(c4ncnc5ccccc45)CC3)C(=O)[C@@H]3CC=CC[C@H]23)cc1OC | 3.02
10.2 | > 9.55 |  | O=C(CN1C(=O)CC2(CCCCC2)CC1=O)N1CCC(N2N=C(c3ccc(F)cc3)[C@H]3CC=CC[C@H]3C2=O)CC1 (relative stereo) | 64.6
0.468 | 0.0427 | 0.000355 | COc1ccc(C2=NN(C3CCN(c4nc(N)nc5sccc45)CC3)C(=O)[C@@H]3CC=CC[C@H]23)cc1OC | 64.6
3.39 | > 1.66 |  | O=C1[C@@H]2CC=CC[C@@H]2C(c2ccc(OC(F)F)c(O)c2)=NN1C1CCN(c2ncnc3ccsc23)CC1 | 64.6
0.813 | 0.0245 | 0.000155 | COc1ccc(C2=NN(C3CCN(c4nc(N)nc5ccccc45)CC3)C(=O)[C@@H]3CC=CC[C@H]23)cc1OC | 7.76
45.7 | > 22.4 |  | CC1(C)CC(=O)N(CC(=O)N2CCC(N3N=C(c4ccc(F)c(F)c4)[C@H]4CCCC[C@H]4C3=O)CC2)C(=O)C1 | 42.7
64.6 | > 31.6 |  | COc1ccc(-c2n[nH]c(=O)n3ccnc23)cc1OC | 64.6
2.51 | 0.17 | 0.000676 | COc1ccc(C2=NN(C3CN(C(=O)CN4C(=O)CC5(CCCC5)CC4=O)C3)C(=O)[C@@H]3CC=CC[C@H]23)cc1OC | 64.6
 | > 9.77 |  | COc1ccc(C2=NN(C3CCN(C(=O)CN4C(=O)CC5(CCCCC5)CC4=O)CC3)C(=O)[C@@H]3CCCC[C@H]23)cc1OC | 8.51
32.4 | > 31.6 |  | COc1ccc(-c2nn(C3CCNCC3)c(=O)n3ccnc23)cc1OC | 64.6
7.76 | > 3.72 |  | COc1ccc(-c2ccc(=O)n(C3CCN(c4nc(N)nc5sccc45)CC3)n2)cc1OC | 11.2
32.4 | > 2.04 |  | COc1ccc(C2=NN(C3CCN(c4ncnc5ccsc45)CC3)C(=O)C2(C)C)cc1OC | 25.1
32.4 | > 16.6 |  | O=C(CN1C(=O)CC2(CCCC2)CC1=O)N1CCC(N2N=C(c3ccc(F)cc3)[C@H]3CC=CC[C@H]3C2=O)CC1 (relative stereo) | 40.7
64.6 | > 18.2 |  | COc1ccc(-c2nn(C3CCN(c4nc(N)nc5sccc45)CC3)c(=O)n3ccnc23)cc1OC | 64.6
